A short description of data set [1]: Oral bioavailability in rat. Type of data set: ADME, organism-based. Particulars: in vivo.
In data set [2] the target is T1, Protein deacetylase HDAC6 (Homo sapiens, UniProt Q9UBN7).
T1 sequence (Q9UBN7 whole entry): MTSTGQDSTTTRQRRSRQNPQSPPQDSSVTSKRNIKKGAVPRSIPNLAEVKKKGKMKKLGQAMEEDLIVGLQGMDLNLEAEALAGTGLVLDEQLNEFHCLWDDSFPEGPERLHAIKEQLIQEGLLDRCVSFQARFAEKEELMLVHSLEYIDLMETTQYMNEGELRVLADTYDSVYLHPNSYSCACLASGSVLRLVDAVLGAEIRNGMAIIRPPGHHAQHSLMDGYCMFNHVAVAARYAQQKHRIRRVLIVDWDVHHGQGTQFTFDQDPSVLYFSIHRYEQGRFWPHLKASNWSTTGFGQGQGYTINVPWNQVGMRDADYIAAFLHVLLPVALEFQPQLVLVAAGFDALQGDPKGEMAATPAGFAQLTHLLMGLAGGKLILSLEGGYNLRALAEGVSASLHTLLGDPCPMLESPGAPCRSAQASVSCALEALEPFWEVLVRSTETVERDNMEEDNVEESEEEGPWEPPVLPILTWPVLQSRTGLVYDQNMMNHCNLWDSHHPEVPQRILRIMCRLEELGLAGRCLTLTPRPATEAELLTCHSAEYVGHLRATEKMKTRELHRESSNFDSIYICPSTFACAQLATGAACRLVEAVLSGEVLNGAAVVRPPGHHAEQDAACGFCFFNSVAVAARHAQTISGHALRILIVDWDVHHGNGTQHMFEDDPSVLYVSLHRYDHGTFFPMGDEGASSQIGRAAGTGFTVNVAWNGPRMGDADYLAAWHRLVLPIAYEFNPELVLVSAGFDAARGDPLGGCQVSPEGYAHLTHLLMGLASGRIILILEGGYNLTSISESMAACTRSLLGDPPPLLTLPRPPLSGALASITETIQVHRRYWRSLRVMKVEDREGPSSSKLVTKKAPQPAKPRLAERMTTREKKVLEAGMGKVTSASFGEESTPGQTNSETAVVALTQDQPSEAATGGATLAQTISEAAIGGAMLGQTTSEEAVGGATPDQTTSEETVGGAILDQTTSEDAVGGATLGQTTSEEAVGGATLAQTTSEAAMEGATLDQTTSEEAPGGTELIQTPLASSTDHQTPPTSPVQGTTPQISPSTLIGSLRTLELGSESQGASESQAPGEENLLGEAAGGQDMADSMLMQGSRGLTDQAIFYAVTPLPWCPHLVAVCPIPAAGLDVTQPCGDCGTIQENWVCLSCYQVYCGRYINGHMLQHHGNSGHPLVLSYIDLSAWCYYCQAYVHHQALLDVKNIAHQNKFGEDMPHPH
Briefly: Inhibition of human recombinant His-tagged HDAC6 expressed in baculovirus. Put shortly: (§1)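 Enzyme preincubated with inhibitor 10 min at ambient temperature in 25 mM Hepes pH 8.0, 137 mM NaCl, 1 mM MgCl₂, 2.7 mM KCl. Coumarin-labeled acetyl-lysine substrate then added, incubated at 37 °C. Quenched with trypsin (1 mg/mL final) and TSA (1 μM final). Fluorescence read; IC50 from dose–response curves. Values are means of at least two experiments.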

The nature of data set [3]: Half life in rat. Type of data set: ADME, organism-based. Conditions: in vivo.
The target of data set [4] is Histone deacetylase 1 (Homo sapiens, UniProt Q13547). Briefly: Inhibition of human recombinant FLAG-tagged HDAC1 expressed in baculovirus. In short, it runs like this:
as §1

Data set [5] can be described thus: Volume of distribution at steady state in rat. Type of data set: ADME, organism-based. Conditions: in vivo, read-out: Vdss.
Data set [6] can be described thus: Clearance in iv dosed rat. Type of data set: ADME, organism-based. Particulars: in vivo.
Data set [7] has as its target Histone deacetylase. As to the kind of experiment: Inhibition of HDAC in HEK293T cells by whole cell assay. The format is cell-based, Homo sapiens. Conditions: hek-293t. Put shortly: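 Cultured 293T cells exposed to inhibitors for 16 h, then given the membrane-permeable substrate Boc-Ac-Lys-AMC for 90 min at 37 °C. Quenched with trypsin (1 mg/mL final) and TSA, then lysed in 1% NP-40. Fluorescence read at Ex 360/Em 470 nm; IC50 reported. Values are means of at least two experiments.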

For data set [8], the species on record is Homo sapiens. As to the kind of experiment: Selectivity for ratio of IC50 for human recombinant HDAC1 to IC50 for human recombinant HDAC6. Put shortly:
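HDAC1 and HDAC6 were each preincubated with compound for 10 min at ambient temperature in 25 mM Hepes pH 8.0, 137 mM NaCl, 1 mM MgCl2, 2.7 mM KCl. A coumarin-labeled acetyl-lysine substrate was then added at 37 °C. Reactions were quenched with trypsin (1 mg/mL final) plus TSA, and fluorescence was read. IC50s came from dose-response curves, as means of at least two experiments. The ratio is HDAC1 IC50 over HDAC6 IC50.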

The subject of data set [9] is Plasma. As to the kind of experiment: Metabolic stability in human plasma. Type of data set: ADME, cell-free.
The nature of data set [10]: Bioavailability in dog. The format is ADME, organism-based, Canis lupus familiaris. Conditions: in vivo.
Data set [11] can be described thus: Clearance in dog. Type of data set: ADME, organism-based, Canis lupus familiaris. Particulars: in vivo.
Data set [12] relates to Plasma. As to the kind of experiment: Metabolic stability in rat plasma. Type of data set: ADME, cell-free.
The nature of data set [13]: Half life in dog. Type of data set: ADME, organism-based, Canis lupus familiaris. Particulars: in vivo.
The target in data set [14] is Histone deacetylase. Briefly: Inhibition of HDAC in T24 cells assessed as alpha-tubulin acetylation. Particulars: Homo sapiens.
For data set [15], the target named is Histone deacetylase. Briefly: Inhibition of HDAC in T24 cells assessed as histone H3 acetylation. Conditions: Homo sapiens.
A short description of data set [16]: Metabolic stability in rat plasma assessed as compound remaining after 1 hr. Particulars: read-out: Activity. The format is ADME, cell-free. In short, it runs like this:
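Compound kept in rat plasma at 37 °C for 1 h; percentage of intact compound remaining was measured.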

Structures are written as SMILES. Where only a bound is given, the exact number is not on record here.

Histone deacetylase 1, sequence (Q13547 whole entry): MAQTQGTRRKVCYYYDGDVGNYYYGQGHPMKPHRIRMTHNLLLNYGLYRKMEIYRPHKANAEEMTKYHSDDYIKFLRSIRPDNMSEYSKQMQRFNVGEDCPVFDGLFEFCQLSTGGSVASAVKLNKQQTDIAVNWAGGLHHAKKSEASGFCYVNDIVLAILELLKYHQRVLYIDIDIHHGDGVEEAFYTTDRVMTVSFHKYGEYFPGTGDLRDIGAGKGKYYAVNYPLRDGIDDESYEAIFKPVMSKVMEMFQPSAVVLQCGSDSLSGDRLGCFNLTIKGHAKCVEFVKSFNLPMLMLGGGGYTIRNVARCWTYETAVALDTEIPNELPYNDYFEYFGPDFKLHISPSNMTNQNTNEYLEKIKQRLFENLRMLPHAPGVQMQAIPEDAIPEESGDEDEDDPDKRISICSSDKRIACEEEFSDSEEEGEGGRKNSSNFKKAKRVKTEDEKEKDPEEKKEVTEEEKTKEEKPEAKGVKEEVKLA

Take `CN(C)CCOc1ccc(-c2nc([C@H](CCCCNS(N)(=O)=O)NC(=O)OCc3ccccc3)cs2)cc1`: the bioavailability (as a rule, dose-corrected exposure relative to a reference, in per cent) in [1] was 0.5%. Further, the 50% inhibitory concentration (IC50) (commonly the midpoint of a concentration-inhibition curve) in data set [2] was 0.89 µM; in data set [4], 0.39 µM; in [7], 0.18 µM. Besides, the half-life (in general, the time in which the quantity being followed falls by half) in data set [3] was 1.6 h. In addition, the Vd in [5] came out at 0.78 L/kg. Further, the clearance – broadly, the volume of plasma or blood freed of the substance per unit of time – in data set [6] is 38.3 mL/min/kg.
With `NS(=O)(=O)NCCCC[C@H](NC(=O)OCc1ccccc1)c1csc(-c2ccccc2)n1`, in [8], the Ratio IC50 amounted to 2. In addition, the IC50 turned out to be 0.4 µM in data set [2], 0.79 µM in [4] and 5.8 µM in data set [7].
As for `NS(=O)(=O)NCCCC[C@H](NS(=O)(=O)Cc1ccccc1)C(=O)Nc1nc(-c2ccccc2)cs1`, the IC50 stood at 0.52 µM in data set [2], 1.4 µM in [4] and 38 µM in data set [7].
The like results for `NS(=O)(=O)NCCCC[C@H](NC(=O)OCc1ccccc1)c1nc(-c2ccc(F)cc2)no1` were, in that order, 1.7 µM, greater than 10 µM and greater than 50 µM.
On to `NS(=O)(=O)NCCCC[C@H](NC(=O)OCc1ccccc1)c1nc2cc(-c3cccs3)ccc2[nH]1`, for which the Stability entry in data set [9] and in [12] was “Stable” throughout. Moreover, the bioavailability in data set [10] is 6%; in [1] it was 0.5%. Besides, the clearance in [11] is 8.5 mL/min/kg; in data set [6], 6.83 mL/min/kg. Also, the IC50 worked out at 0.48 µM in [2], 0.2 µM in data set [4] and 0.62 µM in [7]. Also, the half-life in data set [3] is 1.2 h; in [13], 5.7 h. The Vd in [5] amounted to 0.03 L/kg.
As to `COc1ccc(-c2csc(NC(=O)[C@H](CCCCNS(N)(=O)=O)NC(=O)OCc3ccccc3)n2)cc1`, the 50% inhibitory concentration (IC50) came to 0.2 µM in [2], 0.12 µM in [4] and 0.53 µM in data set [7].
The like results for `NS(=O)(=O)NCCCC[C@H](NC(=O)Cc1ccccc1)C(=O)Nc1nc(-c2ccccc2)cs1` were, in that order, 0.15 µM, 0.7 µM and 6.1 µM.
As to `COc1cccc(-c2csc(NC(=O)[C@H](CCCCNS(N)(=O)=O)NC(=O)OCc3ccccc3)n2)c1`, the values for the IC50 in [2], in [4] and in data set [7] were 0.42 µM, 0.46 µM and 3.2 µM, respectively.
Take `N[C@@H](CCCCNS(N)(=O)=O)C(=O)Nc1nc(-c2ccccc2)cs1`: the IC50 was 1.1 µM in data set [2], greater than 10 µM in data set [4] and greater than 50 µM in [7].
On the same counts, the results for `NS(=O)(=O)NCCCC[C@H](NC(=O)OCc1ccccc1)c1n[nH]c(-c2ccccc2)n1` are 0.32 µM, 2.4 µM and 6.4 µM.
The like results for `NS(=O)(=O)NCCCC[C@H](NC(=O)OCc1ccccc1)C(=O)Nc1nc(-c2ccc(Cl)cc2)cs1` were, in that order, 0.25 µM, 0.15 µM and 4.9 µM.
Consider `NS(=O)(=O)NCCCC[C@H](NC(=O)OCc1ccccc1)C(=O)Nc1nc(-c2ccccc2)cs1`, for which the EC50 (usually the concentration giving half of the maximal effect) in [14] came out at 0.6 µM; in data set [15], 0.7 µM. The compound also displayed a bioavailability in data set [1] of 4.9%. Also, the remaining at 1 h in [16] stood at 3%. The compound also gave a half-life in [3] of 0.025 h. In data set [5], the Vd was 0.02 L/kg. The clearance in [6] is 41.7 mL/min/kg. The IC50 in data set [7] stood at 2.3 µM.

The record behind these values is ChEMBL document CHEMBL1153367, “Synthesis and evaluation of lysine derived sulfamides as histone deacetylase inhibitors” (Bioorg Med Chem Lett, 2009).
